Columns and labels:
[1] = system: constitutive FGFR3 signaling; details: mouse model of achondroplasia; cited from earlier work
Wistar rats [2] = assay: MicroCT analysis of dentoalveolar tissues; format: in vivo, rat; details: for Rats with aberrant crown and root morphology of mandibular third molars: high dose (1.0 mg/kg) from PND7, PND37
Procedure, shortened: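 Daily oral gavage began at PND7 (vehicle, or test compound at 0.1 or 1.0 mg/kg), and formalin-fixed heads (5 per sex per group) were scanned by microCT at PND14 and PND37. PND37 thresholds were enamel 1500 and dentin/bone 650 mg HA/cm³. Alveolar bone included buccal/lingual, interdental and mesial rise regions. Read-outs were second-molar tissue volumes and densities, first-molar root lengths, and third-molar tissue thickness. Analysis was one-way ANOVA, p<0.05.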

Wistar rats [3] = assay: MicroCT analysis of craniofacial bones and sutures; format: in vivo, rat
Procedure, shortened: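 Wistar rats received daily oral gavage from PND7 (vehicle acetate buffer pH 4.68/PEG300 50:50, or 0.1 or 1.0 mg/kg) and were examined at PND14 and PND37; 5 per sex per group. MicroCT gave bone volume and mineral density of nasal, premaxilla, maxilla, frontal, parietal and interparietal bones, linear skull measurements from set landmarks, and suture patency on 2D/3D images. Analysis was one-way ANOVA.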

Wistar rats [4] = assay: Histology and immunohistochemistry of mandibles; format: in vivo, rat
[5] = female rats, high dose, PND37, vs vehicle
[6] = male rats, high dose, PND37, vs vehicle
[7] = female rats, high dose, vs vehicle

In the case of CCN1CCN(c2ccc(Nc3cc(N(C)C(=O)Nc4c(Cl)c(OC)cc(OC)c4Cl)ncn3)cc2)CC1 [infigratinib, 3-(2,6-Dichloro-3,5-dimethoxy-phenyl)-1-{6-[4-(4-ethyl-piperazin-1-yl)-phenylamino]-pyrimidin-4-yl}-1-methyl-urea], the “Effect on limb length and calvarial defects” value [1] is listed as “increase limb length and improve calvarial defects”, the “Rats with aberrant crown and root morphology of mandibular third molars” value (Wistar rats [2]; female rats) is listed as 100% and the Alveolar bone density (Wistar rats [2]; female rats, high dose, PND14, vs vehicle) is listed as “decreased alveolar bone density”. The “Pulp density of mandibular second molars” value (Wistar rats [2]; female rats, high dose, PND37) was “significant increase”, the “Reduction of mandibular first molar dentin volume” value (Wistar rats [2]; female rats, high dose, PND37, in comparison to the other groups) was 12% and the “Decrease of first molar lingual root length” value (Wistar rats [2]; [5]) was 9%. For the same compound, the “Decrease of first molar mesial root length” value (Wistar rats [2]; [5]) was 8%, the “Decrease of mandibular third molar dentin volume” value (Wistar rats [2]; [5]) was 40% and the “Decrease of mandibular third molar enamel volume” value (Wistar rats [2]; [5]) was 64%. For the same compound, the “Decrease of root dentin volume” value (Wistar rats [2]; [5]) was 21%, the “Alterations in dental tissues” value (Wistar rats [2]; low dose (0.1 mg/kg)) was “did not detect any alterations” and the “Rats with aberrant crown and root morphology of mandibular third molars” value (Wistar rats [2]; male rats) was 80%. The “Decrease of mandibular third molar dentin volume” value (Wistar rats [2]; [6]) was 28%, the “Decrease of mandibular third molar enamel thickness” value (Wistar rats [2]; [6]) was 33% and the “Decrease of mandibular third molar enamel volume” value (Wistar rats [2]; [6]) was 61%. The “Decrease of root dentin volume” value (Wistar rats [2]; [6]) was 16%, the “Dentin mineral density of second molars” value (Wistar rats [2]; [6]) was “significantly higher” and the Interfrontal suture patency (Wistar rats [3]; female rats, high dose, PND37, vs vehicle and low dose) was “significantly more patent”. For the same compound, the “Decrease of parietal bone volume” value (Wistar rats [3]; female rats, high dose, vs low dose) was 15%, the “Decrease of frontal bone volume” value (Wistar rats [3]; [7]) was 12% and the “Decrease of interparietal bone mineral density” value (Wistar rats [3]; [7]) was 4%. For the same compound, the “Decrease of interparietal bone volume” value (Wistar rats [3]; [7]) was 18%, the “Decrease of parietal bone volume” value (Wistar rats [3]; [7]) was 18% and the Coronal suture patency (Wistar rats [3]; females and males, low dose and high dose, PND14, vs vehicle) was “appeared more patent”. For the same compound, the Interfrontal suture width (Wistar rats [3]; [6]) was “significantly more patent”, the “Rats with root resorption (cathepsin K staining)” value (“Rats with root resorption” below) (Wistar rats [4]; female rats, high dose, PND37 (vehicle 75%)) was 25% and the “Rats with root resorption” value (Wistar rats [4]; female rats, low dose, PND37 (vehicle 75%)) was 50%. For the same compound, the “Rats with root resorption” value (Wistar rats [4]; male rats, low or high dose, PND37 (vehicle 25%)) was “no male rats in either low or high dose groups exhibited root resorption”.
